ChEMBL document CHEMBL1138624, “Design, synthesis, and quantitative structure-activity relationship of cytotoxic gamma-carboline derivatives” (Bioorg Med Chem, 2009)

Key:
Assay type in all cases: functional, cell-based
HCT-116 = assay: Cytotoxicity against human HCT116 cells after 48 hrs by MTT assay; conditions: HCT-116, 48 h
How it was run: (§1)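 Cell lines sourced from Shanghai Institute of Pharmaceutical Industry; K562R is a multidrug-resistant subline. Cells exposed to compound for 48 h, then MTT in RPMI-1640 added with a further 4 h at 37 °C. Formazan dissolved in DMSO, absorbance read at 570 nm. Triplicate wells in three independent experiments. IC50 (50% inhibition of viability) from dose-effect analysis, reported as mean of three experiments.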

A549 = assay: Cytotoxicity against human A549 cells after 48 hrs by MTT assay; conditions: A549, 48 h; how it was run: as §1
MCF7 = assay: Cytotoxicity against human MCF7 cells after 48 hrs by MTT assay; conditions: MCF7, 48 h; how it was run: as §1
K562 [1] = assay: Cytotoxicity against human K562 cells after 48 hrs by MTT assay; conditions: K562, 48 h; how it was run: as §1
K562 [2] = assay: Cytotoxicity against multidrug-resistant human K562 cells after 48 hrs by MTT assay; conditions: K562, 48 h; how it was run: as §1
[3] = Cytotoxicity against human SGC cells after 48 hrs by MTT assay; how it was run: as §1

Row | Compound | IC50 (HCT-116) [µM] | IC50 (A549) [µM] | IC50 (MCF7) [µM] | IC50 (K562 [1]; read-out: IC50) [µM] | IC50 (K562 [1]; read-out: pIC50 (converted)) [µM] | IC50 (K562 [2]) [µM] | IC50 [3] [µM]
1 | CCn1c2ccncc2c2cc(NC(=O)c3ccc(OC)cc3)ccc21 | 50.7 | 72 | 4.92 | 11.3 | 11.3 | 5.15 | 21.3
2 | O=S(=O)(Oc1ccccc1)c1ccc2[nH]c3ccncc3c2c1 | 45.2 | > 100 | 38.6 | 77.4 | 77.4 | 48.9 | > 100
3 | CCn1c2ccncc2c2cc(NC(=O)c3ccccc3O)ccc21 | > 100 | > 100 | 20.9 | 12.7 | 12.7 | 22.9 | 19.2
4 | COc1cc(NS(=O)(=O)c2ccc3[nH]c4ccncc4c3c2)cc(OC)c1OC | 16.9 | 48.2 | 19.2 | 11.3 | 11.3 | 73.4 | > 100
5 | CCN(c1cc(OC)c(OC)c(OC)c1)S(=O)(=O)c1ccc2c(c1)c1cnccc1n2CC | 10.2 | 33.9 | 2.07 | 1.02 | 1.02 | 3.02 | 13.8
6 | CCN(c1cc(OC)c(OC)c(OC)c1)S(=O)(=O)c1ccc2c(c1)c1c[n+](CC)ccc1n2CC | > 100 | > 100 | > 100 | > 100 | – | > 100 | > 100
7 | CCn1c2ccncc2c2cc(NC(=O)c3cccnc3)ccc21 | 87.2 | 73.5 | 18.1 | 14.5 | 14.5 | 40.6 | 50.9
8 | CCn1c2ccncc2c2cc(NC(=O)c3ccc(Br)cc3)ccc21 | > 100 | > 100 | 11.9 | 13.2 | 13.2 | 15.6 | 71.2
9 | CCn1c2ccncc2c2cc(NC(=O)c3ccc(S(C)(=O)=O)cc3)ccc21 | > 100 | > 100 | 22.8 | 22.9 | 22.9 | 96.6 | 36
10 | CCn1c2ccncc2c2cc(NC(=O)c3ccccc3Cl)ccc21 | 2.63 | 37.3 | 6.52 | 8.58 | 8.57 | 22.9 | 20.8
11 | O=S(=O)(Oc1ccc(Cl)cc1)c1ccc2[nH]c3ccncc3c2c1 | 32 | 47.3 | 26.3 | 20.5 | 20.5 | 13.9 | 39.7
12 | CCn1c2ccncc2c2cc(S(=O)(=O)Nc3ccccc3)ccc21 | 13.7 | > 100 | 0.88 | 20.7 | 20.7 | > 100 | 8
13 | CCn1c2ccncc2c2cc(NC(=O)c3ccccc3)ccc21 | > 100 | > 100 | 11.8 | 26.2 | 26.2 | 10.6 | 26.5
14 | CCn1c2ccncc2c2cc(NC(=O)c3cc(OC)c(OC)c(OC)c3)ccc21 | – | 15.9 | – | 13.6 | 13.6 | – | 16.1
15 | COc1ccc(OS(=O)(=O)c2ccc3[nH]c4ccncc4c3c2)cc1 | 23.9 | 22.6 | 16 | 6.6 | 6.61 | 5.7 | 21.4
16 | O=[N+]([O-])c1ccc(OS(=O)(=O)c2ccc3[nH]c4ccncc4c3c2)cc1 | 21 | 17.5 | 10.8 | 27.9 | 27.9 | 8.34 | 7.15
17 | Nc1ccc(OS(=O)(=O)c2ccc3[nH]c4ccncc4c3c2)cc1 | 20.9 | 10.1 | 16.6 | 18.4 | 18.5 | 5.95 | 2.12
18 | O=S(=O)(Oc1cccc2ccccc12)c1ccc2[nH]c3ccncc3c2c1 | 39.4 | 33.4 | 14.3 | 25.9 | 25.9 | 10.7 | 23.3
19 | CCn1c2ccncc2c2cc(S(=O)(=O)Nc3ccncc3)ccc21 | > 100 | > 100 | > 100 | > 100 | – | > 100 | > 100
20 | CCn1c2ccncc2c2cc(S(=O)(=O)Nc3ccc4c(ccn4C)c3)ccc21 | 23.2 | 73.5 | 4.99 | 12.2 | 12.2 | 16.8 | 73.2
21 | CCn1c2ccncc2c2cc(S(=O)(=O)Nc3cc(OC)c(OC)c(OC)c3)ccc21 | 32.3 | > 100 | 5.8 | 6.09 | 6.1 | > 100 | > 100
22 | O=S(=O)(Oc1cccc(Cl)c1)c1ccc2[nH]c3ccncc3c2c1 | 42.7 | 43.6 | 47.5 | 13.2 | 13.2 | 8.42 | 5.82
23 | COc1cc(OS(=O)(=O)c2ccc3[nH]c4ccncc4c3c2)cc(OC)c1OC | 0.77 | – | 0.86 | 4.5 | 4.5 | 2.62 | 0.15
24 | COc1ccccc1OS(=O)(=O)c1ccc2[nH]c3ccncc3c2c1 | 64.1 | 32 | 24.7 | 14.1 | 14.1 | 15.3 | 54.3
25 | O=S(=O)(Nc1cccc2ncccc12)c1ccc2[nH]c3ccncc3c2c1 | 30.8 | 22.8 | 23.7 | 12.7 | 12.7 | 18.5 | 95.4
